Results taken from ChEMBL document CHEMBL4138134, “Antiplasmodial Chromanes and Chromenes from the Monotypic Plant Species Koeberlinia spinosa” (J Nat Prod, 2018).

Assays:
A2780 = assay: Cytotoxicity against human A2780 cells after 2 days by Alamar blue assay; type: cell-based; conditions: A2780, 48 h
Plasmodium falciparum = assay: Antimalarial activity against chloroquine/mefloquine-resistant Plasmodium falciparum Dd2 measured after 72 hrs by SYBR green1 dye based fluorescence assay; type: functional, organism-based
How it was run: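 Whole-parasite growth inhibition, 72 h treatment, SYBR Green I fluorescence read-out, IC50 derived. Both fractions and isolated compounds were tested on the chloroquine/mefloquine-resistant Dd2 strain. Artemisinin served as positive control.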

[1] = Plasmodium falciparum, Dd2, 72 h

SMILES	IC50 (A2780)	IC50 (Plasmodium falciparum; [1])	IC50 (Plasmodium falciparum)
C/C(=C/CC/C(C)=C/C(=O)C[C@]1(C)CCc2cc(O)cc(C)c2O1)CO	> 10 µM	24 µM	–
C/C(=C\CC/C(C)=C/C(=O)C[C@]1(C)CCc2cc(O)cc(C)c2O1)CO	> 10 µM	> 112 µM	–
COc1cc(C)c2c(c1)CC[C@@](C)(CC(=O)/C=C(\C)CC/C=C(\C)CO)O2	> 10 µM	24 µM	–
CC1=CCCC(C)(CC(=O)C[C@]2(C)CCc3cc(O)cc(C)c3O2)OC1 (single isomer, unassigned; diastereomer 2)	–	–	23 µM
C/C(=C/C(=O)C[C@]1(C)CCc2cc(O)cc(C)c2O1)CC/C=C(\C)CO	> 10 µM	–	–
C[C@@H]1CC[C@H]2[C@@H](C)C(=O)O[C@@H]3O[C@@]4(C)CC[C@@H]1[C@]32OO4 [ARTEMISININ]	–	0.009 µM	–
C/C(=C\CC/C(C)=C/C(=O)C[C@]1(C)C=Cc2cc(O)cc(C)c2O1)CO	> 10 µM	> 112 µM	–
C/C(=C\CC/C(C)=C/CC[C@]1(C)C=Cc2cc(O)cc(C)c2O1)CO	> 10 µM	–	–
CC1=CCCC(C)(CC(=O)C[C@]2(C)CCc3cc(O)cc(C)c3O2)OC1 (single isomer, unassigned; diastereomer 1)	> 10 µM	–	109 µM
C/C(=C/CC/C(C)=C\C(=O)C[C@]1(C)CCc2cc(O)cc(C)c2O1)CO	> 10 µM	–	–
